Compound activity (PubChem BioAssay)
Shown are actives, neighbours in structure and some others; about 1.1% of the full set was active somewhere.
Redox H2O2 prof = compounds producing H2O2 with reducing agent – biochemical, NIH compound library profiling, artefact control for MLSCN library redox annotation, primary screen. DTT-dependent redox cycling H2O2, phenol red/HRP absorbance; 100% = 100 µM peroxide control, 0% = buffer. activation, % at 10 µM. actives 0.03% (n = 200,000). AID 878, 2007;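 active = activation of at least 50% relative to the plate's high and low controls in the primary single-dose screen; inactive = activation below 50%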;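 also: compound incubated with DTT at 0.8 mM final as the reducing agent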
PMI act hi M6P = human PMI activators, high substrate, primary screen, biochemical, fluorescence intensity, near-saturating mannose 6-phosphate. Mannose-6-phosphate isomerase (Homo sapiens), P34949. actives 0.34% (n = 190,000). AID 1216, 2008. activation factor at 20 µM. coupled PMI enzyme assay, resazurin fluorescence, 20 min; stronger effect = higher value; 1 = untreated enzyme, 0 = substrate-free blank;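 active = activation factor of 2 or more at 20 µM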
Target sequence (P34949 whole entry, looked up): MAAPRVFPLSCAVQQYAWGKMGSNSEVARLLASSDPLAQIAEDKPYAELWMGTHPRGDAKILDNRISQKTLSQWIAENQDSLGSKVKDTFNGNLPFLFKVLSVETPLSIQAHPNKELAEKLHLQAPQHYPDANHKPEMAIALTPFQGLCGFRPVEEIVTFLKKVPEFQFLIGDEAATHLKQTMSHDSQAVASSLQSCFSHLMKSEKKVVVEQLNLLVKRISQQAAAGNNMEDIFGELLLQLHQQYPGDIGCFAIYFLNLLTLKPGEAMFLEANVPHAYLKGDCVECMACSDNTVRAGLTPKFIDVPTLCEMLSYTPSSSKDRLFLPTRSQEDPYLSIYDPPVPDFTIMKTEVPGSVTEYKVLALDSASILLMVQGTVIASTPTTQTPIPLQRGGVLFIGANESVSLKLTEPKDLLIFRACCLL
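assay system = human phosphomannose isomerase with PGI, G6PDH, diaphorase coupling enzymes | quantity = 15 ng/mL PMI | incubation = enzyme reaction with compound 20 min at room temperature | medium = HEPES pH 7.4 buffer with MgCl2 and Tween-20 | compound dosing = one concentration, 20 µM, in 1% DMSO | measured by = Diaphorase-driven resazurin-to-resorufin fluorescence, excitation 544, emission 590 nm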
Diaph inh CS = diaphorase inhibitors and chemical oxidizers, primary screen, counter-screen for diaphorase-coupled primary assays, biochemical, uHTS, resorufin fluorescence; inhibition, % at 20 µM; actives 0.69% (n = 190,000); diaphorase resazurin-to-resorufin fluorescence, NADH, 16 min; bacterial (C. kluyveri) enzyme, not human; AID 1217, 2008;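 active = primary screen inhibition at 20 µM above a set limit, cut at about 50% in these data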;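 also: plate controls were DMSO with full reaction for no effect and wells lacking NADH for full effect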
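System: Diaphorase enzyme from Clostridium kluyveri | Amount: Enzyme working solution with 0.14 U/mL diaphorase | Benchmarks: No-NADH positive control and DMSO neutral control | Signal: Fluorescence of resorufin formed from resazurin, Ex 544/Em 590 nm | Schedule: 16-min room-temperature incubation before reading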
G6PDH CS = L. mesenteroides G6PDH inhibitors, counter-screen for G6PDH-coupled screening assays, biochemical, Leuconostoc mesenteroides enzyme; glucose-6-phosphate dehydrogenase [Leuconostoc mesenteroides]; Purified L. mesenteroides G6PDH, diaphorase/resazurin coupled fluorescence, 45 min; inhibition, % at 5 µM; actives 0.12% (n = 200,000); AID 1020, 2008; in the data active = inhibition above about 50%
PMI activator = activators of human PMI, primary screen, biochemical, fluorescence intensity, near-Km mannose 6-phosphate | Mannose-6-phosphate isomerase (Homo sapiens), P34949 | purified human PMI, coupled resazurin fluorescence, 20 min; stronger effect = higher value; 1 = vehicle control, 0 substrate-free wells | activation factor at 20 µM | actives 0.005% (n = 190,000) | AID 1214, 2008;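 active = activation factor of 2 or more at 20 µM, relative to plate controls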
Diaph act CS = compounds boosting diaphorase resazurin reduction – biochemical, uHTS, resorufin fluorescence, counter-screen for diaphorase-coupled primary assays, primary screen; Diaphorase/resazurin coupled assay, 16 min; stronger effect = higher value; 1 = vehicle wells, 0 = NADH-free wells; activation factor at 20 µM; actives 0.005% (n = 190,000); AID 1229, 2008;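 active = diaphorase activity raised at least twofold by the compound at 20 µM; inactive = activation factor below 2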
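Test system: Clostridium kluyveri diaphorase, purified enzyme. Buffer or medium: 50 mM HEPES pH 7.4 buffer plus MgCl2 and Tween 20. Also added: 0.114 mM NADH and 0.1 mM resazurin, final amounts. Dosing: compound 20 µM once, DMSO 1%. Schedule: 16 min enzyme reaction, ambient temperature. Detection: fluorescence of resorufin, 544 nm excitation, 590 nm emission.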
Starred values were filed as active, the others as inactive.

SMILES | Redox H2O2 prof | PMI act hi M6P | Diaph inh CS | G6PDH CS | PMI activator | Diaph act CS
O=c1c(-c2ccc(O)cc2)coc2cc(OC3OC(CO)C(O)C(O)C3O)cc(O)c12 (stereo unspecified) | 1 | 1 | -9 | 20 | 1.1 | 1.1
CCOC(=O)n1c(=O)[nH]c2ccc(Br)cc21 | -1 | 1 | 7 | 1 | 1 | 0.9
CCN1CCC(CNCc2cn(-c3ccc(OC)cc3)nc2-c2ccccc2Cl)C1 (stereo unspecified) | 5 | 1 | -48 | 15 | 1 | 1.5
CN(Cc1ccccc1)CC(O)COc1ccc(CNCc2ccc(Cl)s2)cc1 (stereo unspecified) | -1 | 1 | 0 | -1 | 0.9 | 1
Cc1cc(C)c[n+](CC(=O)c2ccc(NC(=O)c3ccccc3)cc2)c1 | 0 | 1.1 | 71* | 17 | 1.2 | 0.3
CC/C(=C/c1sc2ccc(C)cc2[n+]1CCO)SC | 0 | 2.5* | 19 | 12 | 1.8 | 0.8
CCOC(=O)N1CCN(C(=O)c2ccc(-n3c(=S)[nH]c4ccccc4c3=O)cc2)CC1 | 0 | 1 | 28 | 2 | 1.2 | 0.7
Cc1ccc2c(c1)nc(NCCO)n2C | 0 | 0.9 | 1 | 4 | 1 | 1
CCOC(=O)c1c(C)oc2c1c(C=NC1CCS(=O)(=O)C1)c(O)c1ccccc12 (stereo unspecified) | 2 | 0.4 | 76* | 34 | 0.2 | 0.2
CCC(NC(C)C)C(O)c1ccc(O)c(O)c1 (stereo unspecified) | 1 | 0.4 | 59* | 63* | 0.4 | 0.4
S=c1[nH]cnc2scc(-c3ccccc3)c12 | -1 | 1.1 | 64* | -14 | 1 | 0.4
Cc1ccc(C)c(N(CC(=O)N/N=C/c2ccc(-c3ccc([N+](=O)[O-])cc3)o2)S(=O)(=O)c2ccccc2)c1 | 0 | 1 | 15 | 2 | 0.9 | 0.9
CCOc1ncnc2c1oc1nc(CC(C)C)c3c(c12)CC(C)(C)OC3 | 2 | 0.9 | 18 | 8 | 0.9 | 0.8
Cc1ccc(C(=O)ONc2ccc(N=O)cc2)cc1 | 2 | 0.8 | 12 | -36 | 0.9 | 0.9
CCOC(=O)c1c(C)oc2c1c(CN1CCN(CCO)CC1)c(O)c1ccccc12 | 0 | 0.2 | 61* | 48 | 0.4 | 0.4
Cn1cccc1/C=N\NC(=O)Cc1ccc(Br)c2ccccc12 | -1 | 1 | 10 | 4 | 1 | 0.9
CCCc1ccc(OCC(=O)Nc2cc(S(=O)(=O)CC)ccc2O)cc1 | 0 | 0.8 | 16 | 12 | 0.8 | 0.8
S=C(Nc1ccc2nsnc2c1)NC1CCCCC1 | -1 | 1.1 | 41 | 56* | 1.1 | 0.6
N#Cc1c(NCCCO)nc(NCc2ccccc2)c2c1CCN(Cc1ccccc1)C2 | 2 | 0.4 | 56* | 40 | 0.4 | 0.4
Cc1cc2oc(=O)cc(CN3CCOCC3)c2cc1C | 0 | 1 | 6 | -4 | 1 | 0.9
O=c1c(Cl)c(O)c2cccc3c4ccccc4n1c23 | 0 | 1.1 | 52* | 3 | 0.8 | 0.5
COC(=O)c1ccc(OS(=O)(=O)N(C)C)cc1 | -2 | 1 | 5 | 1 | 1 | 0.9
COc1ccc(C(=O)Nc2ccc(N3CCN(C(=O)C(C)C)CC3)cc2)cc1[N+](=O)[O-] | 1 | 0.9 | 6 | 7 | 0.9 | 0.9
Oc1ccc(/C(Cc2ccccn2)=N\Nc2ccccc2)c(O)c1 | -1 | 2.5* | 25 | -1 | 1.6 | 0.7
S=c1nc(SCc2ccccc2)[nH]c2ccccc12 | 0 | 0.9 | 87* | 5 | 0.9 | 0.1
